Calls of active or inactive are those of the source.
Tests used:
[1] = test system: Mus musculus; assay: Smoke cessation activity in sc dosed ICR mouse assessed as inhibition of nicotine-induced antinociception administered 15 mins before nicotine challenge measured after 5 mins of nicotine infusion by hotplate assay; assay type: functional, organism-based
In short: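 Male ICR mice (20–25 g) were pretreated with saline or test drug 15 min before nicotine at 2.5 mg/kg sc. They were tested 5 min later on a 55 °C hot plate (40 s cutoff), and the result was expressed as %MPE. AD₅₀ came from at least four doses, with at least 8 mice per dose.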

[2] = test system: Mus musculus; assay: Toxicity in sc dosed ICR mouse assessed occurrence of sedation; assay type: organism-based; conditions: in vivo
[3] = target: Neuronal acetylcholine receptor; alpha4/beta2 (Homo sapiens, UniProt P17787+P43681); assay: Agonist activity at alpha4beta2 nicotinic receptor in human SH-EP1 cells assessed as induction of radiolabeled Rb+ influx at 0.005 to 100 uM by liquid scintillation counting; assay type: functional, cell-based
In short: (§1)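 Cells were labelled with ⁸⁶Rb⁺ for at least 4 h, then exposed for 5 min in efflux buffer (pH 7.4) to test ligand alone at ~5 nM to 100 μM. The lines were TE671/RD (muscle α1β1γδ), SH-SY5Y (α3β4*) and transfected SH-EP1-hα4β2 or -hα4β4. Efflux was Cerenkov-counted. Non-specific efflux was subtracted, and results were normalized to specific efflux from carbamylcholine (1 mM; 3 mM for SH-SY5Y).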

[4] = test system: Mus musculus; assay: Smoke cessation activity in sc dosed ICR mouse assessed as inhibition of nicotine-induced hypothermia administered 15 mins before nicotine challenge measured after 30 mins of nicotine infusion; assay type: functional, organism-based
In short: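 Male ICR mice (20–25 g) were pretreated with test drug or saline 15 min before nicotine at 2.5 mg/kg sc. Rectal temperature was taken before and 30 min after nicotine, and the change was calculated. Room temperature was 21–24 °C. AD₅₀ came from at least four doses, with at least 8 mice per dose.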

[5] = target: T1, Neuronal acetylcholine receptor; alpha4/beta4 (Homo sapiens, UniProt P30926+P43681); assay: Agonist activity at alpha4beta4 nicotinic receptor in human SH-EP1 cells assessed as induction of radiolabeled Rb+ influx at 0.005 to 100 uM by liquid scintillation counting; assay type: functional, cell-based; in short: as §1
[6] = test system: Mus musculus; assay: Toxicity in sc dosed ICR mouse assessed occurrence of convulsion; assay type: organism-based; conditions: in vivo
[7] = test system: Mus musculus; assay: Smoke cessation activity in sc dosed ICR mouse assessed as inhibition of nicotine-induced increase in locomotor activity administered 15 mins before nicotine challenge measured after 5 mins of nicotine infusion; assay type: functional, organism-based
[8] = test system: Mus musculus; assay: Smoke cessation activity in sc dosed ICR mouse assessed as inhibition of nicotine-induced antinociception administered 15 mins before nicotine challenge measured after 5 mins of nicotine infusion by tail-flick assay; assay type: functional, organism-based
In short: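 Radiant-heat tail-flick latency was read 5 min later (10 s cutoff; baseline 2–4 s) and expressed as %MPE. AD₅₀ came from at least four doses, with at least 8 mice per dose.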

[9] = test system: SH-EP1; assay: Selectivity ratio of IC50 for alpha4beta2 nicotinic receptor in human SH-EP1 cells to IC50 for IC50 for human NET; assay type: cell-based
[10] = target: T1, Neuronal acetylcholine receptor; alpha4/beta4; assay: Antagonist activity at alpha4beta4 nicotinic receptor in human SH-EP1 cells assessed as inhibition varbamylcholine-induced radiolabeled Rb+ influx at by liquid scintillation counting; assay type: functional, cell-based
In short: (§2)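 ⁸⁶Rb⁺-loaded human cells were given a 5-min efflux with carbamylcholine at EC₈₀–EC₉₀ plus graded test ligand. Non-specific efflux, taken with 100 μM mecamylamine or buffer, was subtracted. IC₅₀ came from a Hill fit of three independent experiments, with SEM given as a multiplication factor.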

[11] = target: Acetylcholine receptor; alpha1/beta1/delta/gamma (Homo sapiens, UniProt P02708+P07510+P11230+Q07001); assay: Antagonist activity at alpha-1-beta-1-gamma-delta nicotinic receptor in human TE671 cells assessed as inhibition varbamylcholine-induced radiolabeled Rb+ influx at by liquid scintillation counting; assay type: functional, cell-based, TE-671; in short: as §2
[12] = test system: SH-SY5Y; assay: Selectivity ratio of IC50 for alpha3beta4 nicotinic receptor in human SH-SY5Y cells to IC50 for IC50 for human NET; assay type: cell-based

Acetylcholine receptor; alpha1/beta1/delta/gamma, sequence (P02708 whole entry): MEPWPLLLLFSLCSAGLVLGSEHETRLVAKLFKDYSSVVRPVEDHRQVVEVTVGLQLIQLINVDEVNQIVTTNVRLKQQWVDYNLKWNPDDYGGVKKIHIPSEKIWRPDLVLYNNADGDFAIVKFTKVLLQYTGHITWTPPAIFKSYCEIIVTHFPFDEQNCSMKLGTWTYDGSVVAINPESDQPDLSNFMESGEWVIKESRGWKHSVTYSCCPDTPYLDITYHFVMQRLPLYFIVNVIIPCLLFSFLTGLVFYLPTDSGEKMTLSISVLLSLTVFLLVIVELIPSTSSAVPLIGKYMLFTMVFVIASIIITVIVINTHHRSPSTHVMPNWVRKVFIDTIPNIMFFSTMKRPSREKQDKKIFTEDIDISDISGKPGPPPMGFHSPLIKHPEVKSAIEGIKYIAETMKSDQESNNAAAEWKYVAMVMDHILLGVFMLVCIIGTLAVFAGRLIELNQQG
Acetylcholine receptor; alpha1/beta1/delta/gamma, sequence (P07510 whole entry): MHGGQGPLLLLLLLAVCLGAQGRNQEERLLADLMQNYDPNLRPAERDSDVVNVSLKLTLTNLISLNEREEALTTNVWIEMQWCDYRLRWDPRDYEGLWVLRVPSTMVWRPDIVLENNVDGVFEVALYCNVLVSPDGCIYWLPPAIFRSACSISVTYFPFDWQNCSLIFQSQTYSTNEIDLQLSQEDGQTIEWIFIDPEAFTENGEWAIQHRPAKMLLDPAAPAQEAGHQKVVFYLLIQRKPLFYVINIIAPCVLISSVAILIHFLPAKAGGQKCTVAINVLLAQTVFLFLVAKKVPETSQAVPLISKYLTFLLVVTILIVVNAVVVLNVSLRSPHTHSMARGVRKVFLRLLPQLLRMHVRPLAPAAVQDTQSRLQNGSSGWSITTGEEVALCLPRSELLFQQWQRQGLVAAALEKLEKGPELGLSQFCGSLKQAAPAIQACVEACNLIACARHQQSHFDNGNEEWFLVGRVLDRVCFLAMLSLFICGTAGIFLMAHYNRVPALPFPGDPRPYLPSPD
Acetylcholine receptor; alpha1/beta1/delta/gamma, sequence (P11230 whole entry): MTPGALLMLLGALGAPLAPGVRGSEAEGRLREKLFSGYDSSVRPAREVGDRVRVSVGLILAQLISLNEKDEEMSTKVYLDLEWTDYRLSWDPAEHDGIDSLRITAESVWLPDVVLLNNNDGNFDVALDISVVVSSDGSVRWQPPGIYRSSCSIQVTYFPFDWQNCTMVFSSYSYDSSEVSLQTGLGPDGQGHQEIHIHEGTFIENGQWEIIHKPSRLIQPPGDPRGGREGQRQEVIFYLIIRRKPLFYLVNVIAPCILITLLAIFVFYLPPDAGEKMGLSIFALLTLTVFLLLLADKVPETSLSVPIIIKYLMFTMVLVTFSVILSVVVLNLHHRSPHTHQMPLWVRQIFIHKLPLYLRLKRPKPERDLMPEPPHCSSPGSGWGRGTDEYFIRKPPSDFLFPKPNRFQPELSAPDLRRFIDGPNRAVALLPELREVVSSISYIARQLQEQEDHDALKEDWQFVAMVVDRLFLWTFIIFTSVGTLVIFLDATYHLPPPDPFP
Acetylcholine receptor; alpha1/beta1/delta/gamma, sequence (Q07001 whole entry): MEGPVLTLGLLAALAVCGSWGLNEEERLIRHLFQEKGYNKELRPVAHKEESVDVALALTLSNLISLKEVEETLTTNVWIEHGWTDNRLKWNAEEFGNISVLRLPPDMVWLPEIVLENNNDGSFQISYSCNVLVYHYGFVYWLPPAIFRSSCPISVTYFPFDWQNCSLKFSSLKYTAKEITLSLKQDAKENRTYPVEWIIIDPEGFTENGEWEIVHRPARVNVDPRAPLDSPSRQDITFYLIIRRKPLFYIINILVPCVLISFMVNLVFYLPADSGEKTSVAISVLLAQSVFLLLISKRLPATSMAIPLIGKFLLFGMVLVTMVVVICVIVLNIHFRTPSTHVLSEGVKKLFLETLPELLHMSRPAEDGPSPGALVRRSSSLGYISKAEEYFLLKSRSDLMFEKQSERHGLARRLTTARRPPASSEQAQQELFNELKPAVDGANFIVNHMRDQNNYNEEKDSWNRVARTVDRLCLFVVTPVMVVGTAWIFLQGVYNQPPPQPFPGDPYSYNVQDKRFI
T1 sequence (P30926 whole entry): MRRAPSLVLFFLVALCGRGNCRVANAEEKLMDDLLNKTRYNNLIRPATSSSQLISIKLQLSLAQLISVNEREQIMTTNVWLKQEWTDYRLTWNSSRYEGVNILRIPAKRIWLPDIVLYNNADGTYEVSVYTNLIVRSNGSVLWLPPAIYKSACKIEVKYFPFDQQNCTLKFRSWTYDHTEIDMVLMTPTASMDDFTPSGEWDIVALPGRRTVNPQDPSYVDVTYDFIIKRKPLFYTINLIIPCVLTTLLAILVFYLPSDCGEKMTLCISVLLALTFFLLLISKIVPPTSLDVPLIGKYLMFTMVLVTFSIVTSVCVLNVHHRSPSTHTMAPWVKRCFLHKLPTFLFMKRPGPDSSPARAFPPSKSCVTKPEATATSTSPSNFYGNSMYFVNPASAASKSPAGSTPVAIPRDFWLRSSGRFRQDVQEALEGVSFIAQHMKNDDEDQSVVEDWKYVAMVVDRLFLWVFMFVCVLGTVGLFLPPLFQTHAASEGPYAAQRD
T1 sequence (P43681 whole entry): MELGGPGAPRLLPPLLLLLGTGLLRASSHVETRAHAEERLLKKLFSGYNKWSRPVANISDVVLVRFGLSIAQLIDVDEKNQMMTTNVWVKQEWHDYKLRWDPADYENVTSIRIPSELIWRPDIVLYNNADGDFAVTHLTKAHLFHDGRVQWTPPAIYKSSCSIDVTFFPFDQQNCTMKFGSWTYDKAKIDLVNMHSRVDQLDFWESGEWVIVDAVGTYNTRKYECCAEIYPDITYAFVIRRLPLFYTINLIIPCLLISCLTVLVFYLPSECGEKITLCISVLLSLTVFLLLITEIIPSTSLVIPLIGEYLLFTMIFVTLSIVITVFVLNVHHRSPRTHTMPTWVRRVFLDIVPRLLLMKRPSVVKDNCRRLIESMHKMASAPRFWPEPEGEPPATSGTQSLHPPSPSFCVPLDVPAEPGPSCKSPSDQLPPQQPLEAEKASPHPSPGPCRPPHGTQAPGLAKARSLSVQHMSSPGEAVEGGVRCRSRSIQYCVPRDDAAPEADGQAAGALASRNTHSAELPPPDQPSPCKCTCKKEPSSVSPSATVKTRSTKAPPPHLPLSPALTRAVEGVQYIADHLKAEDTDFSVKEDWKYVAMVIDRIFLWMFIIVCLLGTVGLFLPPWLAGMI

Structure (SMILES)	IC50 [1] [mg/kg]	Activity [2]	Activity [3]	IC50 [4] [mg/kg]	Activity [5]	Activity [6]	IC50 [7] [mg/kg]	IC50 [8] [mg/kg]	Ratio IC50 [9]	IC50 [10] [µM]	IC50 [11] [µM]	Ratio IC50 [12]
Cc1ccc([C@]2(O)OCC(C)(C)N[C@H]2C)cc1	> 15	Non-toxic	inactive	> 15	inactive	Non-toxic	> 15	0.004				
C[C@@H]1NC(C)(C)CO[C@@]1(O)c1ccc(F)cc1	> 15	Non-toxic	inactive	5.67	inactive	Non-toxic	> 15	0.013	3	> 100		
C[C@@H]1NC(C)(C)CO[C@@]1(O)c1ccc(-c2ccccc2)cc1	> 15	Non-toxic		> 15		Non-toxic	> 15	0.021				
C[C@@H]1NC(C)(C)CO[C@@]1(O)c1cc(F)cc(F)c1	> 15	Non-toxic	inactive	> 15	inactive	Non-toxic	> 15	0.0056				
C[C@@H]1N(C)C(C)(C)CO[C@@]1(O)c1ccc(Cl)cc1	> 15	Non-toxic	inactive	> 15	inactive	Non-toxic	> 15	0.32				
C[C@@H]1NC(C)(C)CO[C@@]1(O)c1ccccc1	> 15	Non-toxic		> 15		Non-toxic	> 15	> 15			> 100	
CC(NC(C)(C)C)C(=O)c1cccc(Cl)c1 (racemic) [BUPROPION]	15	Non-toxic		9.2		Non-toxic						
COc1ccc([C@]2(O)OCC(C)(C)N[C@H]2C)cc1	> 15	Non-toxic	inactive	> 15	inactive	Non-toxic	> 15	0.019				
CC1NC(C)(C)COC1(O)c1ccccn1 (racemic)		Non-toxic	inactive		inactive	Non-toxic				> 100	> 100	
C[C@@H]1NC(C)(C)CO[C@@]1(O)c1ccc(F)c(F)c1	> 15	Non-toxic	inactive	> 15	inactive	Non-toxic	> 15	0.006		> 100		
C[C@@H]1N(C)C(C)(C)CO[C@@]1(O)c1cccc(Cl)c1	> 15	Non-toxic	inactive	> 15	inactive	Non-toxic	> 15	0.016				
CC1NC(C)(C)COC1(O)c1ccc(Cl)c(Cl)c1 (racemic)	> 15	Non-toxic	inactive	> 15	inactive	Non-toxic	> 15	8.8	175			23
CC[C@@H]1NC(C)(C)CO[C@@]1(O)c1cccc(Cl)c1	3.7	Non-toxic	inactive	7	inactive	Non-toxic	10.3	0.004	67			
C[C@@H]1NC(C)(C)CO[C@@]1(O)c1cccc(Br)c1	4.3	Non-toxic	inactive	1.7	inactive	Non-toxic	2.6	0.16				
Cc1cccc([C@]2(O)OCC(C)(C)N[C@H]2C)c1	7.6	Non-toxic	inactive	2.3	inactive	Non-toxic	> 15	0.054	5.3			
C[C@H]1NC(C)(C)CO[C@]1(O)c1cccc(Cl)c1	10.3	Non-toxic		> 15		Non-toxic	> 15	2.5				
C[C@@H]1NC(C)(C)CO[C@@]1(O)c1cccc([N+](=O)[O-])c1	> 15	Non-toxic	inactive	4.7	inactive	Non-toxic	> 15	4.9	4			
C[C@@H]1NC(C)(C)CO[C@@]1(O)c1cccc(Cl)c1 [RADAFAXINE]	1	Non-toxic				Non-toxic	0.9	0.2				
COc1cccc([C@]2(O)OCC(C)(C)N[C@H]2C)c1	> 15	Non-toxic	inactive	> 15	inactive	Non-toxic	> 15	5.85	3.3	> 100		
C[C@@H]1NC(C)(C)CO[C@@]1(O)c1ccc(Cl)cc1	> 15	Non-toxic	inactive	> 15	inactive	Non-toxic	> 15	0.019				
CC1NC(C)(C)COC1(O)c1cc(Cl)cc(Cl)c1 (racemic)	> 15	Non-toxic	inactive	> 15	inactive	Non-toxic	1.9	> 15	4.5			
C[C@@H]1NC(C)(C)CO[C@@]1(O)c1cccc(F)c1	8.6	Non-toxic	inactive	4.4	inactive	Non-toxic	> 15	0.012	1.7	> 100	> 100	
CC1NC(C)(C)COC1(O)c1cccnc1 (racemic)		Non-toxic	inactive		inactive	Non-toxic				> 100	> 100	

Reference: ChEMBL document CHEMBL1177712, “Synthesis and characterization of in vitro and in vivo profiles of hydroxybupropion analogues: aids to smoking cessation” (J Med Chem, 2010)
